According to ChEMBL document CHEMBL3120098, “Structure-activity relationship (SAR) optimization of 6-(indol-2-yl)pyridine-3-sulfonamides: identification of potent, selective, and orally bioavailable small molecules targeting hepatitis C (HCV) NS4B” (J Med Chem, 2014):
One block for each compound: values may come before it.

Tests used:
[1] = Ratio of EC50 for HCV1b Con1 to plasma concentration in beagle dog at 5 mg/kg, po after 8 hrs
[2] = species on record: Rattus norvegicus; assay: Drug metabolism in bile duct cannulated rat assessed as 6-(3-cyano-5-fluoro-6-(1-hydroxyethyl)-1-(pyrimidin-2-yl)-1H-indol-2-yl)-N-((S)-1,1,1-trifluoropropan-2-yl)pyridine-3-sulfonamide level in plasma; type: ADME, organism-based
[3] = system: Rhesus monkey; assay: Drug metabolism in bile duct cannulated monkey assessed as GSH adduct formation; type: ADME, organism-based, Macaca mulatta; conditions: in vivo
[4] = Ratio of EC50 for HCV1b Con1 to plasma concentration in Sprague-Dawley rat at 10 mg/kg, po after 8 hrs
[5] = Toxicity in human HuH7 cells assessed as effect on GAPDH mRNA level; type: cell-based, Huh-7
In short: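 Run in parallel with replicon assay in Con1 replicon Huh-7 cells (0.5% DMSO, 37 °C); endogenous GAPDH mRNA quantified by TaqMan RT-PCR; highest concentration tested 10000 nM.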

[6] = Ratio of drug level in liver to plasma in Sprague-Dawley rat at 10 mg/kg, po after 6 hrs; type: ADME, organism-based; design: dose 10 mg/kg, route oral
In short: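 Male Sprague-Dawley rats, 10 mg/kg PO suspension in 0.4% hydroxypropyl methylcellulose; liver and plasma drug levels measured at 6 h, expressed as liver/plasma ratio.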

[7] = molecular target: Cytochrome P450 2C9 (Homo sapiens, UniProt P11712); assay: Inhibition of CYP2C9 in human liver microsomes; type: ADME
Cytochrome P450 2C9, sequence (P11712 whole entry): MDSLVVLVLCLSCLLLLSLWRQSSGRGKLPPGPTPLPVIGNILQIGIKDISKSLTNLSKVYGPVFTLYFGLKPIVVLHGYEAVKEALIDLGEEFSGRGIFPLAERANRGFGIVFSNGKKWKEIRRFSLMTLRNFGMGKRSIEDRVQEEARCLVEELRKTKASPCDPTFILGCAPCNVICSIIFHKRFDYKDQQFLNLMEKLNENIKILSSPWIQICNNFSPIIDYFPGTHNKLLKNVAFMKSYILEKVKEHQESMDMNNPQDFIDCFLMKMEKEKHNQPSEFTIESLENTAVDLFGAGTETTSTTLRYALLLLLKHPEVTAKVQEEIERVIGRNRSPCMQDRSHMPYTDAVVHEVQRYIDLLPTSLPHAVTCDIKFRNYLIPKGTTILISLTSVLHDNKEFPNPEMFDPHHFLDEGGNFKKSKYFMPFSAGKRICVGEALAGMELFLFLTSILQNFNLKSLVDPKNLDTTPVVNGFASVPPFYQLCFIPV

[8] = Clearance in cynomolgus monkey at 2.5 mg/kg, iv; type: ADME, organism-based, Macaca fascicularis; design: dose 2.5 mg/kg, route intravenous; conditions: in vivo
[9] = AUC (0 to infinity) in Sprague-Dawley rat at 10 mg/kg, po; type: ADME, organism-based; design: time infinity, dose 10 mg/kg, route oral; conditions: plasma
[10] = molecular target: T1, Cytochrome P450 3A4 (Homo sapiens, UniProt P08684); assay: Induction of CYP3A4 activity in human hepatocytes at 3 uM relative to rifampicin; type: ADME, cell-based, Hepatocyte
T1 sequence (P08684 whole entry): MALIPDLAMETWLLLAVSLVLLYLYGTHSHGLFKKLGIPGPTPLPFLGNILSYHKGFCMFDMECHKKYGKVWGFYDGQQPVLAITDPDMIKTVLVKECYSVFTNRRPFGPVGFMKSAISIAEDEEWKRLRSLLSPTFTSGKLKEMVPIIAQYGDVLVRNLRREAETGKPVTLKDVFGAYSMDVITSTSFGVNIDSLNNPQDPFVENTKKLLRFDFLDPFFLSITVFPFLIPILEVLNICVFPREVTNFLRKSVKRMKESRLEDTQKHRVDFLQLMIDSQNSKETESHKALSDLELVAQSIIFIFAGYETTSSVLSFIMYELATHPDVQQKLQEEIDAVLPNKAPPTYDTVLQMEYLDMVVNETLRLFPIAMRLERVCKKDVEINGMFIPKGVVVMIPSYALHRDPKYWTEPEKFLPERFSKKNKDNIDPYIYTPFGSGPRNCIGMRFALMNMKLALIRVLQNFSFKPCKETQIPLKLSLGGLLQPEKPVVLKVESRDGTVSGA
In short: (§1)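 Cryopreserved cultured human hepatocytes incubated 3 days with compound at several concentrations; CYP3A4 enzyme activity and mRNA expression measured, expressed as percent induction relative to rifampicin.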

[11] = molecular target: T1, Cytochrome P450 3A4; assay: Induction of CYP3A4 activity in human hepatocytes at 5 uM relative to rifampicin; type: ADME, cell-based, Hepatocyte; in short: as §1
[12] = species on record: Rattus norvegicus; assay: Drug metabolism in bile duct cannulated rat assessed as 6-(3-cyano-5-fluoro-6-(1-hydroxyethyl)-1-(pyrimidin-2-yl)-1H-indol-2-yl)pyridine-3-sulfonamide level in plasma; type: ADME, organism-based
[13] = Ratio of EC50 for HCV1b Con1 to plasma concentration in Sprague-Dawley rat at 10 mg/kg, po after 6 hrs
[14] = species on record: Rattus norvegicus; assay: Drug metabolism in bile duct cannulated rat assessed as 6-(3-cyano-6-ethyl-5-fluoro-1-(pyrimidin-2-yl)-1H-indol-2-yl)pyridine-3-sulfonamide level in plasma; type: ADME, organism-based
[15] = Cmax in cynomolgus monkey at 5 mg/kg, po; type: ADME, organism-based, Macaca fascicularis; design: dose 5 mg/kg, route oral; conditions: in vivo
[16] = Cmax in Sprague-Dawley rat at 10 mg/kg, po; type: ADME, organism-based; design: dose 10 mg/kg, route oral; conditions: in vivo
[17] = (§2) Oral bioavailability in beagle dog at 5 mg/kg; type: ADME, organism-based, Canis lupus familiaris; conditions: beagle, in vivo
[18] = Volume of distribution at steady state in beagle dog at 2.5 mg/kg, iv and 5 mg/kg, po; type: ADME, organism-based, Canis lupus familiaris; conditions: in vivo, read-out: Vdss
[19] = system: Pregnane X receptor (Homo sapiens); assay: Activation of PXR (unknown origin) at 10 uM by reporter gene assay
[20] = (§3) AUC (0 to infinity) in beagle dog at 5 mg/kg, po; type: ADME, organism-based, Canis lupus familiaris, Plasma; design: dose 5 mg/kg, route oral, time infinity; conditions: beagle, plasma
[21] = system: Hepatitis C virus; assay: Antiviral activity against HCV1a H77S assessed as inhibition of viral replication; type: functional, organism-based, Hepacivirus hominis; conditions: genotype 1a H77S
[22] = Oral bioavailability in cynomolgus monkey at 5 mg/kg; type: ADME, organism-based, Macaca fascicularis; conditions: in vivo
[23] = Volume of distribution at steady state in Sprague-Dawley rat at 6 mg/kg, iv and 10 mg/kg, po; type: ADME, organism-based; conditions: in vivo, read-out: Vdss
[24] = Clearance in Sprague-Dawley rat at 6 mg/kg, iv; type: ADME, organism-based; design: dose 6 mg/kg, route intravenous; conditions: in vivo
[25] = molecular target: Cytochrome P450 2D6 (Homo sapiens, UniProt P10635); assay: Inhibition of CYP2D6 in human liver microsomes; type: ADME
Cytochrome P450 2D6, sequence (P10635 whole entry): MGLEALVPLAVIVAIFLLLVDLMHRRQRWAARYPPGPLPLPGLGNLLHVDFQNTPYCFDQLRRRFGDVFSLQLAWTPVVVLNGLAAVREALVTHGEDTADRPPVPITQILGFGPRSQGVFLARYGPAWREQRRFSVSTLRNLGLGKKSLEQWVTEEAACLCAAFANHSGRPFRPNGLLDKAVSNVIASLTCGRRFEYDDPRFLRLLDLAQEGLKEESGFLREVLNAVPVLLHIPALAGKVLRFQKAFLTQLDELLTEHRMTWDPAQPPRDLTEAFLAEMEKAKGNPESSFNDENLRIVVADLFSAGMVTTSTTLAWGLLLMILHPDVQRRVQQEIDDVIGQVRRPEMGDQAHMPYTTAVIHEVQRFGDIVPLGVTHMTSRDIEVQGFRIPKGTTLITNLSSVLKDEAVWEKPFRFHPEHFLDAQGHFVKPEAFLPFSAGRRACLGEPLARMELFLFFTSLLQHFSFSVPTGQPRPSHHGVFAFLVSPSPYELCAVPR

[26] = Ratio of EC50 for HCV1b Con1 to plasma concentration in cynomolgus monkey at 5 mg/kg, po after 8 hrs
[27] = system: Rattus norvegicus; assay: Toxicity in rat up to 2000 mg/kg/day; type: organism-based; conditions: in vivo
In short: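 Non-GLP 14-day rat safety study with daily dosing up to 2000 mg/kg/day.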

[28] = Cmax in beagle dog at 5 mg/kg, po; type: ADME, organism-based, Canis lupus familiaris; design: dose 5 mg/kg, route oral; conditions: in vivo
[29] = system: Hepatitis C virus; assay: Antiviral activity against HCV1b Con1 infected in human HuH7 cells assessed as inhibition of viral RNA replication by RT-PCR analysis; type: functional, organism-based, Hepacivirus hominis; conditions: isolate Con1, Huh-7
[30] = Clearance in beagle dog at 2.5 mg/kg, iv; type: ADME, organism-based, Canis lupus familiaris; design: dose 2.5 mg/kg, route intravenous; conditions: in vivo
[31] = Terminal half life in Sprague-Dawley rat at 6 mg/kg, iv; type: ADME, organism-based; design: dose 6 mg/kg, route intravenous; conditions: in vivo, read-out: beta t1/2 (converted)
[32] = molecular target: T1, Cytochrome P450 3A4; assay: Inhibition of CYP3A4 in human liver microsomes; type: ADME
[33] = system: Hepatocyte; assay: Induction of CYP3A4 mRNA expression in human hepatocytes at 3 uM relative to rifampicin; type: ADME, cell-based; in short: as §1
[34] = AUC (0 to infinity) in cynomolgus monkey at 5 mg/kg, po; type: ADME, organism-based, Macaca fascicularis; design: time infinity, dose 5 mg/kg, route oral; conditions: plasma
[35] = Terminal half life in beagle dog at 2.5 mg/kg, iv; type: ADME, organism-based, Canis lupus familiaris; design: dose 2.5 mg/kg, route intravenous; conditions: in vivo, read-out: beta t1/2 (converted)
[36] = Oral bioavailability in Sprague-Dawley rat at 10 mg/kg; type: ADME, organism-based; conditions: in vivo
[37] = Terminal half life in cynomolgus monkey at 2.5 mg/kg, iv; type: ADME, organism-based, Macaca fascicularis; design: dose 2.5 mg/kg, route intravenous; conditions: in vivo, read-out: beta t1/2 (converted)
[38] = system: Hepatocyte; assay: Induction of CYP3A4 mRNA expression in human hepatocytes at 5 uM relative to rifampicin; type: ADME, cell-based; in short: as §1
[39] = AUC (0 to 6 hrs) in Sprague-Dawley rat at 10 mg/kg, po; type: ADME, organism-based; design: time < 6 hr, dose 10 mg/kg, route oral; conditions: plasma
[40] = species on record: Canis familiaris; assay: Drug metabolism in bile duct cannulated dog assessed as GSH adduct formation; type: ADME, organism-based, Canis lupus familiaris; conditions: in vivo
[41] = Volume of distribution at steady state in cynomolgus monkey at 2.5 mg/kg, iv and 5 mg/kg, po; type: ADME, organism-based, Macaca fascicularis; conditions: in vivo, read-out: Vdss
[42] = system: Canis familiaris; assay: as §2; type: ADME, organism-based, Canis lupus familiaris; conditions: in vivo
[43] = system: Canis familiaris; assay: as §3; type: ADME, organism-based, Canis lupus familiaris, Plasma; design: dose 5 mg/kg, route oral, time infinity; conditions: in vivo
[44] = system: Rattus norvegicus; assay: Drug metabolism in bile duct cannulated rat assessed as 6-(3-cyano-1-cyclobutyl-6-(difluoromethoxy)-5-fluoro-1H-indol-2-yl)pyridine-3-sulfonamide formation in plasma at 5 mg/kg; type: ADME, organism-based; design: dose 5 mg/kg; conditions: in vivo

Structure (SMILES): CCc1cc2c(cc1F)c(C#N)c(-c1ccc(S(=O)(=O)N[C@@H](C)C(F)(F)F)cn1)n2-c1ncccn1
- Ratio [1]: 460
- Drug metabolism [2]: Active
- Drug metabolism [3]: Not Active
- Ratio [4]: 325
- IC50 [5]: > 10 µM
- Kp at 6 h [6]: 25
- IC50 [7]: > 10 µM
- clearance [8]: 11 mL/min/kg
- AUC(0-inf) [9]: 20 µM·h
- Activity [10]: 6%
- Activity [11]: 9%
- Drug metabolism [12]: Active
- Ratio [13]: 342
- Drug metabolism [14]: Active
- Cmax [15]: 540 nM
- Cmax [16]: 2400 nM
- bioavailability [17]: 78%
- Vd [18]: 2.1 L/kg
- Activity [19]: 37%
- AUC(0-inf) [20]: 29 µM·h
- EC50 [21]: 0.007 µM
- bioavailability [22]: 18%
- Vd [23]: 3.9 L/kg
- clearance [24]: 10.1 mL/min/kg
- IC50 [25]: > 10 µM
- Ratio [26]: 50
- Activity [27]: Non-toxic
- Cmax [28]: 4000 nM
- EC50 [29]: 0.002 µM
- clearance [30]: 4.6 mL/min/kg
- half-life [31]: 7.5 h
- IC50 [32]: > 10 µM
- Activity [33]: 9.8%
- AUC(0-inf) [34]: 3.1 µM·h
- half-life [35]: 8.9 h
- bioavailability [36]: 62%
- half-life [37]: 8 h
- Activity [38]: 15.4%
- AUC(0-t) at 6 h [39]: 8.16 µM·h
- Drug metabolism [40]: Not Active
- Vd [41]: 3.8 L/kg

- Kp at 6 h [6]: 11.4
- clearance [8]: 2.2 mL/min/kg
- AUC(0-inf) [9]: 24.8 µM·h
- F [42]: 91%
- AUC [43]: 24.79 µM·h
- bioavailability [22]: 35%
- clearance [24]: 3 mL/min/kg
- EC50 [29]: 0.007 µM
- half-life [31]: 11 h
- AUC(0-inf) [34]: 24.8 µM·h
- Drug metabolism [44]: Active
- half-life [35]: 149 h
- bioavailability [36]: 49%
- half-life [37]: 22 h
- AUC(0-t) at 6 h [39]: 13.4 µM·h
Structure (SMILES): C[C@H](NS(=O)(=O)c1ccc(-c2c(C#N)c3cc(F)c(OC(F)F)cc3n2C2CCC2)nc1)C(F)(F)F
- IC50 [5]: 9.1 µM
- Ratio [13]: 277
